Assay results as given in ChEMBL document CHEMBL2021785, “Compounds of Alpinia katsumadai as potential efflux inhibitors in Mycobacterium smegmatis” (2012).
Values after ≈ are worked out from the molar mass of the structure shown. Active and inactive are the calls of the source. The calls are words filed in the database; no cut-off is given here.

Columns and labels:
[1] = test system: Mycolicibacterium smegmatis MC2 155; assay: Inhibition of Multidrug resistance efflux pump in Mycobacterium smegmatis mc2 155 assessed as modulation of EtBr-mediated antibacterial activity measuring reduction in MIC at 1/2 of MIC after 72 hrs by MTT assay relative to control
Procedure, shortened: (§1)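 Checkerboard-type modulation by broth dilution in MHB with DMSO-dissolved modulators: either modulator held constant (half its MIC) with two-fold serially diluted antibiotic/EtBr, or antibiotic fixed with modulator serially diluted. Final inoculum 5 × 10^5 cfu/mL, 37 °C, 72 h, MTT read-out. Modulation factor quantifies shift in antibiotic/EtBr MIC; FICI assesses combination effect.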

[2] = test system: Mycolicibacterium smegmatis MC2 155; assay: Inhibition of Multidrug resistance efflux pump in Mycobacterium smegmatis mc2 155 assessed as modulation of EtBr-mediated antibacterial activity measuring ratio of EtBr MIC to EtBr and compound MIC at 4 mg/L after 72 hrs by MTT assay; procedure, shortened: as §1
[3] = test system: Mycolicibacterium smegmatis MC2 155; assay: Inhibition of Multidrug resistance efflux pump in Mycobacterium smegmatis mc2 155 assessed as modulation of isoniazid-mediated antibacterial activity measuring ratio of isoniazid MIC to isoniazid and compound MIC at 4 mg/L after 72 hrs by MTT assay; procedure, shortened: as §1
[4] = test system: Mycolicibacterium smegmatis MC2 155; assay: Inhibition of Multidrug resistance efflux pump in Mycobacterium smegmatis mc2 155 assessed as modulation of rifampicin-mediated antibacterial activity measuring reduction in MIC at 1/2 of MIC after 72 hrs by MTT assay relative to control; procedure, shortened: as §1
[5] = test system: Mycolicibacterium smegmatis; assay: Antibacterial activity against Mycobacterium smegmatis mc2 155 after 72 hrs by MTT assay; assay type: functional; conditions: str. MC2 155, 72 h
Procedure, shortened: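 Broth dilution in Mueller-Hinton broth; compounds dissolved in DMSO, two-fold serial dilutions; inoculum adjusted to McFarland 0.5 and diluted to final 5 × 10^5 cfu/mL; cells pre-grown on Columbia blood agar with 5% horse blood, 37 °C, 72 h. Plates incubated 37 °C for 72 h; MIC read after MTT as lowest concentration inhibiting growth.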

[6] = test system: Mycolicibacterium smegmatis MC2 155; assay: Inhibition of Multidrug resistance efflux pump in Mycobacterium smegmatis mc2 155 assessed as modulation of rifampicin-mediated antibacterial activity measuring ratio of rifampicin MIC to rifampicin and compound MIC at 4 mg/L after 72 hrs by MTT assay; procedure, shortened: as §1
[7] = test system: Mycolicibacterium smegmatis MC2 155; assay: Inhibition of Multidrug resistance efflux pump in Mycobacterium smegmatis mc2 155 assessed as modulation of isoniazid-mediated antibacterial activity measuring ratio of isoniazid MIC to isoniazid and compound MIC at 64 mg/L after 72 hrs by MTT assay; procedure, shortened: as §1
[8] = test system: Mycolicibacterium smegmatis MC2 155; assay: Inhibition of Multidrug resistance efflux pump in Mycobacterium smegmatis mc2 155 assessed as modulation of EtBr-mediated antibacterial activity measuring ratio of EtBr MIC to EtBr and compound MIC at 64 mg/L after 72 hrs by MTT assay; procedure, shortened: as §1
[9] = test system: Mycolicibacterium smegmatis MC2 155; assay: Inhibition of Multidrug resistance efflux pump in Mycobacterium smegmatis mc2 155 assessed as EtBr accumulation measuring relative fluorescence at 1/4 of MIC measured for 60 mins by spectrophotometry relative to control
Procedure, shortened: (§2)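 Overnight 7H9/ADC culture (37 °C, 100 rpm) centrifuged and resuspended in PBS with 0.05% Tween 80 to OD600 0.4. Cells mixed 1:1 with test solutions containing 0.5 mg/L EtBr and 0.4% glucose, compounds from MIC down to 1/16 MIC. Fluorescence (ex 531/em 590 nm) read every 50 s at 37 °C for 60 min; repeated at least three times.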

[10] = test system: Mycolicibacterium smegmatis MC2 155; assay: Inhibition of Multidrug resistance efflux pump in Mycobacterium smegmatis mc2 155 assessed as inhibition of EtBr efflux measuring relative fluorescence at lower MIC measured for 60 mins by spectrophotometry relative to control
[11] = test system: Mycolicibacterium smegmatis MC2 155; assay: Inhibition of Multidrug resistance efflux pump in Mycobacterium smegmatis mc2 155 assessed as EtBr accumulation measuring relative fluorescence at half the MIC measured for 60 mins by spectrophotometry relative to control; procedure, shortened: as §2
[12] = test system: Mycolicibacterium smegmatis MC2 155; assay: Inhibition of Multidrug resistance efflux pump in Mycobacterium smegmatis mc2 155 assessed as modulation of rifampicin-mediated antibacterial activity measuring ratio of rifampicin MIC to rifampicin and compound MIC at 64 mg/L after 72 hrs by MTT assay; procedure, shortened: as §1
[13] = test system: Mycolicibacterium smegmatis MC2 155; assay: Inhibition of Multidrug resistance efflux pump in Mycobacterium smegmatis mc2 155 assessed as modulation of rifampicin-mediated antibacterial activity measuring fractional inhibitory concentration index at 64 mg/L after 72 hrs by MTT assay; procedure, shortened: as §1
[14] = test system: Mycolicibacterium smegmatis MC2 155; assay: Inhibition of Multidrug resistance efflux pump in Mycobacterium smegmatis mc2 155 assessed as modulation of ethambutol-mediated antibacterial activity measuring ratio of ethambutol MIC to ethambutol and compound MIC at 64 mg/L after 72 hrs by MTT assay; procedure, shortened: as §1
[15] = test system: Mycolicibacterium smegmatis MC2 155; assay: Inhibition of Multidrug resistance efflux pump in Mycobacterium smegmatis mc2 155 assessed as EtBr accumulation measuring relative fluorescence at MIC measured for 60 mins by spectrophotometry relative to control; procedure, shortened: as §2
[16] = test system: Mycolicibacterium smegmatis MC2 155; assay: Inhibition of Multidrug resistance efflux pump in Mycobacterium smegmatis mc2 155 assessed as modulation of ciprofloxacin-mediated antibacterial activity measuring ratio of ciprofloxacin MIC to ciprofloxacin and compound MIC at 64 mg/L after 72 hrs by MTT assay; procedure, shortened: as §1
[17] = test system: Mycolicibacterium smegmatis MC2 155; assay: Inhibition of Multidrug resistance efflux pump in Mycobacterium smegmatis mc2 155 assessed as modulation of EtBr-mediated antibacterial activity measuring fractional inhibitory concentration index at 64 mg/L after 72 hrs by MTT assay; procedure, shortened: as §1
[18] = test system: Mycolicibacterium smegmatis MC2 155; assay: Inhibition of Multidrug resistance efflux pump in Mycobacterium smegmatis mc2 155 assessed as inhibition of EtBr efflux measuring relative fluorescence at 1/8 of MIC measured for 60 mins by spectrophotometry relative to control
[19] = test system: Mycolicibacterium smegmatis MC2 155; assay: Inhibition of Multidrug resistance efflux pump in Mycobacterium smegmatis mc2 155 assessed as EtBr accumulation measuring relative fluorescence at 1/8 of MIC measured for 60 mins by spectrophotometry relative to control; procedure, shortened: as §2
[20] = test system: Mycolicibacterium smegmatis MC2 155; assay: Inhibition of Multidrug resistance efflux pump in Mycobacterium smegmatis mc2 155 assessed as inhibition of EtBr efflux measuring normalized fluorescence at half the MIC measured for 60 mins by spectrophotometry relative to control
[21] = test system: Mycolicibacterium smegmatis MC2 155; assay: Inhibition of Multidrug resistance efflux pump in Mycobacterium smegmatis mc2 155 assessed as EtBr accumulation measuring relative fluorescence at lower MIC measured for 60 mins by spectrophotometry relative to control; procedure, shortened: as §2
[22] = test system: Mycolicibacterium smegmatis MC2 155; assay: Inhibition of Multidrug resistance efflux pump in Mycobacterium smegmatis mc2 155 assessed as modulation of ethambutol-mediated antibacterial activity measuring reduction in MIC at 1/2 of MIC after 72 hrs by MTT assay relative to control; procedure, shortened: as §1

## CC/C=C\C/C=C\C/C=C\CCCCCCCC(=O)O [LINOLENIC ACID]
[1]
  fold change (FC): 4
[2]
  Ratio: 4
[3]
  Ratio: 1
[4]
  fold change (FC): 4
[5]
  MIC: 8 µg/mL (≈ 28.7 µM)
[6]
  Ratio: 4

## CCCCCCCCCCCCCCCC(=O)O [PALMITIC ACID]
[5]
  MIC: 128 µg/mL (≈ 499 µM)
[7]
  Ratio: 0.5
[8]
  Ratio: 1

## CO[C@H]1/C=C/O[C@@]2(C)Oc3c(C)c(O)c4c(O)c(c(/C=N/N5CCN(C)CC5)c(O)c4c3C2=O)NC(=O)/C(C)=C\C=C\[C@H](C)[C@H](O)[C@@H](C)[C@@H](O)[C@@H](C)[C@H](OC(C)=O)[C@@H]1C [RIFAMPIN]
[5]
  MIC: 32 µg/mL (≈ 38.9 µM)

## O=C(/C=C/C=C/c1ccccc1)CCc1ccccc1
[9]
  inhibition: Active
[10]
  inhibition: Dose-dependent effect
[11]
  RFU: 19400
[1]
  fold change (FC): 4
[12]
  Ratio: 4
[13]
  fractional inhibitory concentration index (FICI): 0.28
[14]
  Ratio: 1
[15]
  inhibition: Active
[16]
  Ratio: 1
[17]
  fractional inhibitory concentration index (FICI): 0.27
[18]
  inhibition: Active
[19]
  inhibition: Active
[4]
  fold change (FC): 4
[5]
  MIC: ≥ 128 µg/mL
[7]
  Ratio: 1
[8]
  Ratio: 4
[20]
  normalized EtBr fluorescence relative to control: 0.806
[21]
  inhibition: Dose-dependent effect

## O=C(O)c1cn(C2CC2)c2cc(N3CCNCC3)c(F)cc2c1=O [CIPROFLOXACIN]
[5]
  MIC: 0.125 µg/mL (≈ 0.377 µM)

## CCCCCCCC/C=C\CCCCCCCC(=O)O [OLEIC ACID]
[2]
  Ratio: 1
[3]
  Ratio: 1
[5]
  MIC: 8 µg/mL (≈ 28.3 µM)
[6]
  Ratio: 4

## O=C1C[C@@H](c2ccccc2)Oc2cc(O)cc(O)c21 [PINOCEMBRIN]
[11]
  RFU: 11200
[1]
  fold change (FC): 4
[12]
  Ratio: 2
[13]
  fractional inhibitory concentration index (FICI): 1.5
[14]
  Ratio: 2
[16]
  Ratio: 1
[17]
  fractional inhibitory concentration index (FICI): 0.5
[5]
  MIC: 128 µg/mL (≈ 499 µM)
[7]
  Ratio: 1
[8]
  Ratio: 4
[20]
  normalized EtBr fluorescence relative to control: 0.765
[22]
  fold change (FC): 2

## CC[C@@H](CO)NCCN[C@@H](CC)CO [ETHAMBUTOL]
[5]
  MIC: 1 µg/mL (≈ 4.89 µM)
